Results from different studies.
Lines come from different studies, so protocols differ.
Target: Serine/threonine-protein kinase DCLK2 (DCLK2, Homo sapiens, UniProt Q8N568)
Residues used in one study (Q8N568 1-766): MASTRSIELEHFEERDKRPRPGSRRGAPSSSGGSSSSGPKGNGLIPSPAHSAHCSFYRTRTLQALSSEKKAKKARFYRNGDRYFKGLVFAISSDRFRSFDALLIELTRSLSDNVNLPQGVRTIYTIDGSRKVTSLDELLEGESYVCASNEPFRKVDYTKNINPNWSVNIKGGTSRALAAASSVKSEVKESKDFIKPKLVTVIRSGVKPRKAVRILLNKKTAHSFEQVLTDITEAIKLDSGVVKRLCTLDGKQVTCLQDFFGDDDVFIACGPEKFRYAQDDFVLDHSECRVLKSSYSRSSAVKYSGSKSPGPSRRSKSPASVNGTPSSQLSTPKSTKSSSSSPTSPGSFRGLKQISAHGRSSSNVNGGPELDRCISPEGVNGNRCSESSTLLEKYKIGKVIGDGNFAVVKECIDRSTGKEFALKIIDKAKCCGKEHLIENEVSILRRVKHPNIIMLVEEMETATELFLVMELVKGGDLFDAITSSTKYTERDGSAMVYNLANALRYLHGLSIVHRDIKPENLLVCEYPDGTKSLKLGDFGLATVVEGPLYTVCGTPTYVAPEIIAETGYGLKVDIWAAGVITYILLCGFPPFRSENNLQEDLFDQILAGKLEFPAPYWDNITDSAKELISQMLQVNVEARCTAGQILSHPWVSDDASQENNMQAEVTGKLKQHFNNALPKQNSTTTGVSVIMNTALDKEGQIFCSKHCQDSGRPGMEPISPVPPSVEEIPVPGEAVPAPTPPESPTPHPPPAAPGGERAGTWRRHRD

| SMILES | effect on | technique | concentration | remaining binding [%] |
| --- | --- | --- | --- | --- |
| O=C(c1ccc(Nc2ncc(Cl)c(-c3ccc(Cl)s3)n2)cc1)N1CCC(N2CCCC2)CC1 | binding | competition with immobilised ligand | 1 µM | 90 |
| c1cnn2ncc(-c3ccnc(N4CCC45COC5)n3)c2c1 | binding |  | 1 µM | 78 |
| O=C(c1ccc(Nc2ncc(Cl)c(-c3cc4ccccc4s3)n2)cc1)N1CCC(N2CCCC2)CC1 | binding | competition with immobilised ligand | 1 µM | 90 |
| Cn1nc(C(F)(F)F)cc1-c1cnc(N2CCc3cc(S(=O)(=O)Nc4c(F)cc(Cl)cc4F)cc(N4CCCC4=O)c32)nc1 | cell-free assay | competition with immobilised ligand | 1 µM | 100 |
| O=C(NCCCN1CCOCC1)c1ccc(Nc2ncc(Cl)c(-c3ccc(Cl)s3)n2)cc1 | binding | competition with immobilised ligand | 1 µM | 78 |
| COc1cnc(Nc2cccc(S(N)(=O)=O)c2)nc1N1CCN(c2ccccc2)C(=O)C1 | binding | competition with immobilised ligand | 1 µM | 100 |
| CN(C)CC#Cc1ccc(OCCCc2sc(N3CCc4cccc(C(=O)Nc5nc6ccccc6s5)c4C3)nc2C(=O)O)c(F)c1 | cell-free assay | competition with immobilised ligand | 1 µM | 100 |
| CN(C)c1ncc(F)c(-c2cnn3ncccc23)n1 | binding |  | 1 µM | 96 |
| CCN1CCN(Cc2ccc(C(=O)Nc3ccc(C)c(Oc4ccc5c(c4)CC(=O)N5)c3)cc2C(F)(F)F)CC1 | binding | competition with immobilised ligand | 1 µM | 92 |
| CN(CCCC(F)(F)F)c1nccc(-c2cnn3ncccc23)n1 | binding |  | 1 µM | 88 |
| C[C@@H](c1ccc(-n2cnc3c(N)ncnc32)cc1)N1CCc2nn(C)c(Cc3ccccc3)c2C1=O | binding | competition with immobilised ligand | 0.1 µM | 100 |
| Cc1cc(-n2nc(Cc3cc(F)cc(C(F)(F)F)c3)nc2C)ccc1C(N)=O | cell-free assay | competition with immobilised ligand | 1 µM | 100 |
| COc1ccnn2ncc(-c3ccnc(N(C)C)n3)c12 | binding |  | 1 µM | 100 |
| NS(=O)(=O)c1cc(NC(=O)C2(c3ccccc3Cl)CC2)ccc1Oc1cccc(Cl)c1 | cell-free assay | competition with immobilised ligand | 1 µM | 74 |
| COc1ncc2cc3ccccc3nc2c1C#N | cell-free assay | competition with immobilised ligand | 5 µM | 94 |
| CCC(=O)N[C@H]1CC[C@@H](C(=O)N(C)c2ccc(-c3nc4ccccc4o3)cc2)C1 | cell-free assay | competition with immobilised ligand | 1 µM | 98 |
| Nc1ncc2c(n1)-c1c([nH]c3ccc(C#CC4CC4)cc13)CCCC2 | binding | competition with immobilised ligand | 1 µM | 89 |
| CO[C@@H](C)c1c(Nc2ccc([C@@H](N(C)C(=O)C3CCS(=O)(=O)CC3)C(F)(F)F)cc2)cnc2cc(Cl)nn12 | cell-free assay | competition with immobilised ligand | 1 µM | 95 |
| O=C(Nc1c[nH]nc1C(=O)NC1CCNCC1)c1cc(F)cc(F)c1 | binding | competition with immobilised ligand | 1 µM | 100 |
